# Assay results as given in ChEMBL document CHEMBL1141607, “Design, synthesis, and in vitro photodynamic activities of benzochloroporphyrin derivatives as tumor photosensitizers” (Bioorg Med Chem Lett, 2008).
# Activity calls are given as the source filed them. The rule behind the calls is not given here.
# What was measured:
# Bel-7402 [1] = test: Cytotoxicity against human BEL-7402 cells assessed as photo-induced growth inhibition upto 2.5 ug/mL after 24 hrs in dark by MTT assay; format: functional; parameters: scale not given: the % may be the effect or the level left
# Outline: (§1)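 Human hepatoma BEL-7402 cells were incubated with compound (0.03125–2.5 µg/mL) in the dark for 24 h at 37 °C. Cells in the light arm were then irradiated with a 670 nm laser at 10 J/cm² (56 mW/cm² for 3 min); dark-arm cells were not irradiated. Cells were then incubated for 24 h at 37 °C and survival was read by MTT in triplicate. IC50 was reported with 95% confidence limits.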
# Bel-7402 [2] = test: Cytotoxicity against human BEL-7402 cells assessed as photo-induced growth inhibition after 24 hrs in dark by MTT assay; format: functional, cell-based; details: Bel-7402, 24 h; outline: as §1
# Bel-7402 [3] = test: Induction of apoptosis in human BEL-7402 cells […] by methyl green-pyronin staining method; format: functional, cell-based
SMILES,Activity (Bel-7402 [1]) [%],IC50 (Bel-7402 [2]) [µg/mL],Activity (Bel-7402 [3])
CCC1=C(C)c2cc3[nH]c(cc4nc(c5c6[nH]c(cc1n2)c(C)c6C(=O)C5C(=O)OC)C(CCC(=O)OC)=C4C)[C@@]1(C)C3=CC=C(C(=O)OC)[C@H]1C(=O)OC (some centres undefined),>92,0.26,Active
CCC1=C(C)c2cc3[nH]c(cc4nc(c(C(=O)OC)c5[nH]c(cc1n2)c(C)c5C(=O)OC)C(CCC(=O)OC)=C4C)[C@@]1(C)C3=CC=C(C(=O)OC)[C@H]1C(=O)OC,>92,0.27,
CCC1=C(C)c2cc3[nH]c(cc4nc(c(CC(=O)OC)c5[nH]c(cc1n2)c(C)c5C(=O)OC)C(CCC(=O)OC)=C4C)[C@@]1(C)C3=CC=C(C(=O)OC)[C@H]1C(=O)OC,>92,1.32,
CCC1=C(C)c2cc3[nH]c(cc4nc(c(C)c5[nH]c(cc1n2)c(C)c5C(=O)OC)C(CCC(=O)OC)=C4C)[C@@]1(C)C3=CC=C(C(=O)OC)[C@H]1C(=O)OC,>92,0.47,
